Our source for the Activity, FC and Ratio values is ChEMBL document CHEMBL1275406, “Comparison of the antimicrobial effects of chlorine, silver ion, and tobramycin on biofilm” (2008).

Activity calls are given as the source filed them. The calls are words filed in the database; no cut-off is given here.

The subject of test [1] is Pseudomonas aeruginosa. The test can be described thus: Antimicrobial activity against Pseudomonas aeruginosa PAO1 grown as planktonic cells assessed as concentration and time required inactivate 1 log bacterial cells. The test is classed as functional. The method in brief:
(§1)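 Washed overnight PAO1 cultures at 10^6 CFU/ml in 50 ml, exposed to agent at 1 or 10 mg/liter (data averaged) in capped flasks with slow magnetic stirring. Survival by plate count only. Log10 reduction plotted against CT (mg·min/liter); CT90 or 2-log CT read or extrapolated from the curve.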

Test [2] has as its system Pseudomonas aeruginosa. As to the kind of experiment: Antimicrobial activity against Pseudomonas aeruginosa PAO1 grown as biofilms. The test is classed as functional, organism-based. The method in brief: (§2)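 PAO1 biofilm grown 24 h batch then 24 h continuous flow on coupons, exposed to 10 mg/liter agent unstirred. Biofilm dislodged by sonication/vortexing, plate counted after 24 h at 37°C in triplicate. Log10 reduction plotted against concentration × contact time; CT for 2-log inactivation taken by extrapolating the curve. Experiments repeated 2–3 times.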

For test [3], the system named is Pseudomonas aeruginosa. As to the kind of experiment: Antimicrobial activity against Pseudomonas aeruginosa PAO1 assessed as log reduction in bacterial count at 10 mg/L after 50 mins by plate count method. It is filed as functional. The procedure, abridged:
(§3)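 P. aeruginosa PAO1 biofilm grown on reactor coupons (24 h batch in 1/100-strength TSB, room temp, 100 rpm, then 24 h continuous flow in 1/300-strength TSB). Coupons rinsed and soaked unstirred in 10 mg/liter agent. Biofilm removed by sonication/vortexing in PBS. Counts by plate count (24 h, 37°C), CTC (1.6 μg/ml) or Syto9/propidium iodide stain on filtered cells, each normalized to DAPI total and to untreated biofilm; log10 reduction.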

The test system of test [4] is Pseudomonas aeruginosa. As to the kind of experiment: Antimicrobial activity against Pseudomonas aeruginosa PAO1 assessed as log reduction in bacterial count at 10 mg/L after 50 mins by CTC staining. The test is classed as functional. The procedure, abridged:
as §3

The subject of test [5] is Pseudomonas aeruginosa. As to the kind of experiment: Antimicrobial activity against Pseudomonas aeruginosa PAO1 assessed as log reduction in bacterial count at 10 mg/L after 50 mins by BacLight Live/Dead staining. The test is classed as functional. The method in brief: as §3
Test [6] relates to Pseudomonas aeruginosa. As to the kind of experiment: Antimicrobial activity against Pseudomonas aeruginosa PAO1 grown as biofilm assessed as membrane integrity by BacLight Live/Dead staining. The test is classed as functional. The method in brief: (§4)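 P. aeruginosa PAO1 reactor-grown biofilm coupons soaked in 10 mg/liter agent without stirring. Coupons stained 1 h in the dark with BacLight Syto9/propidium iodide or CTC (1.6 μg/ml, 37°C) plus DAPI (10 μg/ml), then imaged by confocal microscopy. Ratios are read at the point where plate-count culturability fell to 60%, normalized to untreated biofilm.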

Test [7] deals with Pseudomonas aeruginosa. The test can be described thus: Antimicrobial activity against Pseudomonas aeruginosa PAO1 grown as biofilm assessed as respiratory activity by CTC-DAPI staining. The test is classed as functional, organism-based. The procedure, abridged: as §4
The subject of test [8] is Pseudomonas aeruginosa. The test can be described thus: Antimicrobial activity against Pseudomonas aeruginosa PAO1 grown as planktonic cells assessed as concentration and time required inactivate 2 log bacterial cells. It is filed as functional. The procedure, abridged:
as §1

Test [9] deals with Pseudomonas aeruginosa. The test can be described thus: Antimicrobial activity against Pseudomonas aeruginosa PAO1 grown as biofilm assessed as concentration and time required inactivate 2 log bacterial cells. The test is classed as functional. The procedure, abridged: as §2
Test [10] deals with Pseudomonas aeruginosa. As to the kind of experiment: Ratio of antimicrobial activity against Pseudomonas aeruginosa PAO1 grown as biofilm assessed as concentration and time required inactivate 2 log bacterial cells to antimicrobial activity against Pseudomonas aeruginosa PAO1 grown as planktonic cells assessed as concentration and time required inactivate 2 log bacterial cells. It is filed as functional. The procedure, abridged: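 Ratio computed as biofilm CT over planktonic CT for 2-log inactivation of PAO1. Biofilm values come from coupons exposed to 10 mg/liter agent. Planktonic values come from 10^6 CFU/ml suspensions exposed to 1 or 10 mg/liter. Both were measured by plate count.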

As to `NC[C@H]1O[C@H](O[C@H]2[C@H](O)[C@@H](O[C@H]3O[C@H](CO)[C@@H](O)[C@H](N)[C@H]3O)[C@H](N)C[C@@H]2N)[C@H](N)C[C@@H]1O` [TOBRAMYCIN], the Activity in test [1] came to 20 mg·min/L; in [6], 70%; in test [8], 30 mg·min/L; in [9], 1000 mg·min/L. Also, the result in test [2] and in test [7] was Active. Further, the values for the FC in [3], in [4] and in [5] were 1.5, 0.9 and 0.2, respectively. Further, the Ratio in [10] worked out at 33.
